Among the data in ChEMBL document CHEMBL4138048, “Synthesis of substituted 2H-benzo[e]indazole-9-carboxylate as a potent antihyperglycemic agent that may act through IRS-1, Akt and GSK-3β pathways” (Medchemcomm, 2017) are Activity, inhibition in vivo and inhibition values, retold here.

In series [1] the test system is Mus musculus. The series can be described thus: Antihyperglycemic activity in db/db mouse assessed as reduction in blood glucose level at 30 mg/kg, po qd and measured on day 7 by oral glucose tolerance test. The class given is functional, organism-based. The procedure, abridged:
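Type 2 diabetic db/db mice dosed orally once a day for 15 days at 3, 10 or 30 mg/kg, with pioglitazone at 10 mg/kg as standard. Blood glucose measured daily and profile compared with vehicle-treated animals. Mean % change in 5 animals per group.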

Series [2] has as its system Rattus norvegicus. The series can be described thus: Antihyperglycemic activity in albino Wistar rat assessed as inhibition of postprandial hyperglycemia at 100 mg/kg, po dosed 30 mins before sucrose load and measured 30 to 120 mins post sucrose injection by glucometry. The class given is functional. The procedure, abridged: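 Normal albino rats given an oral sucrose load, with a single oral dose of 100 mg/kg b.wt. Blood glucose profile followed after the load, and glucose AUC taken over 0–2 h. Percent inhibition of the postprandial rise in blood glucose calculated against control. Mean % change in 5 animals per group.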

The test system of series [3] is Mus musculus. The series can be described thus: Antihyperglycemic activity in db/db mouse assessed as reduction in cholesterol level at 30 mg/kg, po qd for 15 days. Format: functional. More on the design: scale not given: the % may be the effect or the level left. The procedure, abridged:
(§1)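 db/db mice given 3, 10 or 30 mg/kg orally once a day for 15 consecutive days, alongside vehicle controls. Serum triglyceride, total cholesterol, HDL-C and insulin measured, along with fasting blood glucose. Expressed as mean % change in 5 animals per group versus control.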

The test system of series [4] is Mus musculus. Kind of series: Antihyperglycemic activity in db/db mouse assessed as reduction in fasting blood glucose level at 10 mg/kg, po qd for 15 days. The class given is functional. Also on record: scale not given: the % may be the effect or the level left. In outline: as §1
For series [5], the system named is Mus musculus. Kind of series: Antihyperglycemic activity in db/db mouse assessed as improvement on glucose tolerance by measuring blood glucose AUC level at 3 to 30 mg/kg, po qd for 10 days by oral glucose tolerance test. Format: functional, organism-based. In outline:
(§2)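 db/db mice dosed orally once daily for 15 consecutive days at 3, 10 or 30 mg/kg, with vehicle controls and pioglitazone at 10 mg/kg. Oral glucose tolerance tests on day 10 and day 15. Overall improvement in glucose tolerance calculated against vehicle control. Mean % change in 5 animals per group.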

For series [6], the system named is Mus musculus. Kind of series: Antihyperglycemic activity in db/db mouse assessed as improvement on glucose tolerance by measuring blood glucose AUC level at 3 mg/kg, po qd for 10 days by oral glucose tolerance test. The class given is functional. In outline:
as §2

The test system of series [7] is L6. Kind of series: Stimulation of [3H]2-deoxyglucose uptake in rat L6 cells incubated for 16 hrs by scintillation counting method. The class given is functional, cell-based. In outline: (§3)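 L6 myotubes incubated with the compound […]; insulin at 100 nM for 20 min served as the positive control. Uptake of ³H-2-deoxyglucose measured and expressed as fold stimulation relative to the control condition.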

Series [8] deals with Mus musculus. Kind of series: Antihyperglycemic activity in db/db mouse assessed as improvement on glucose tolerance by measuring blood glucose AUC level at 30 mg/kg, po qd for 10 days by oral glucose tolerance test. Format: functional. The procedure, abridged:
as §2

The subject of a further series is HepG2. Kind of series: Inhibition of glucagon-mediated glucose release in human HepG2 cells at 10 uM incubated for 24 hrs by Amplex red glucose/glucose oxidase assay. The class given is functional, cell-based.
Series [9] has as its system Rattus norvegicus. The series can be described thus: Antihyperglycemic activity in Sprague-Dawley rat model of STZ-induced diabetes assessed as improvement on glucose tolerance at 100 mg/kg, po dosed 30 mins before sucrose load and measured after 5 hrs post sucrose load by glucometry. Format: functional. In outline: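 Sucrose-challenged streptozotocin-induced diabetic rats, single oral dose of 100 mg/kg b.wt. Blood glucose profile followed after sucrose load, and glucose AUC taken over 0–24 h. Percent improvement in glucose tolerance calculated at 5 h post sucrose load. Values are mean % change in 5 animals per group, compared with control.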

Series [10] has as its target T1, Tyrosine-protein phosphatase non-receptor type 1 (Rattus norvegicus) (UniProt P20417).
T1 sequence (whole entry): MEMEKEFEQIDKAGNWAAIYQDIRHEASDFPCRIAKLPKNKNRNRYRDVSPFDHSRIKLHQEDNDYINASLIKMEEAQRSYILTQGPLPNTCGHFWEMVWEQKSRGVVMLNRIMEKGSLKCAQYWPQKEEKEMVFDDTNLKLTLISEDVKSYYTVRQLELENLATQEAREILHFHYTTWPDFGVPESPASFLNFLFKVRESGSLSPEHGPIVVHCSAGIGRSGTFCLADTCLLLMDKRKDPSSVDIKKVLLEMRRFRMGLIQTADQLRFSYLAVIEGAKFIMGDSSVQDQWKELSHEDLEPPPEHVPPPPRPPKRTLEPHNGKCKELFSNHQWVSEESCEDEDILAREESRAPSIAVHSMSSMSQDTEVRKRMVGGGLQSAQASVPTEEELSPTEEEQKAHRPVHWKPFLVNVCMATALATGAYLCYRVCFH
The series can be described thus: Inhibition of PTP1B in rat L6 cells assessed as increase in insulin-stimulated Akt Ser473 phosphorylation at 10 to 25 uM pre-incubated for 16 hrs before insulin stimulation for 10 mins by Western blot method. The class given is cell-based. The procedure, abridged:
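L6 myotubes treated for 16 h with the compound at the indicated concentrations, then stimulated with insulin (100 nM) for 10 min. Cells lysed and analysed by western blot. Densitometry of p-IRS-1, p-AKT and p-GSK, each relative to its total form. Compared with control and with insulin-treated control.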

Series [11] concerns the target T2, Tyrosine-protein phosphatase non-receptor type 1 (Homo sapiens) (UniProt P18031).
T2 sequence (whole entry): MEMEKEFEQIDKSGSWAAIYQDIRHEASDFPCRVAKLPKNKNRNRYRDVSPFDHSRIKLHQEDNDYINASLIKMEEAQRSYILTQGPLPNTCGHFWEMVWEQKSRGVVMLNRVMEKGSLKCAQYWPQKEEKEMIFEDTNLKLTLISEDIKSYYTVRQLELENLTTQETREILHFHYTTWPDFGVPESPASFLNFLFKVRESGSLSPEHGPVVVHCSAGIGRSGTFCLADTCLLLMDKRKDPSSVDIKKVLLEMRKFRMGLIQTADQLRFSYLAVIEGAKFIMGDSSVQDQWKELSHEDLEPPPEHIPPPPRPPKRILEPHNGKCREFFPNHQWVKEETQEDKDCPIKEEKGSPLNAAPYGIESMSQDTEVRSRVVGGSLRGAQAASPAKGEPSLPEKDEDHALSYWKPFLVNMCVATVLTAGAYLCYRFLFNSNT
Kind of series: Inhibition of human recombinant PTP1B using IR5 insulin receptor-beta (1142 to 1153 residues, pY1146) substrate BY Malachite green dye based assay.

Series [12] relates to Mus musculus. Kind of series: Antihyperglycemic activity in db/db mouse assessed as reduction in fasting blood glucose level at 3 to 30 mg/kg, po qd for 15 days. The class given is functional, organism-based. The procedure, abridged: as §1
For series [13], the system named is Mus musculus. Kind of series: Toxicity in db/db mouse assessed as effect on body weight level at 3 to 30 mg/kg, po qd for 15 days by oral glucose tolerance test. Format: organism-based. Particulars: in vivo, 360 h.
In series [14] the test system is Mus musculus. The series can be described thus: Antihyperglycemic activity in db/db mouse assessed as improvement on glucose tolerance by measuring blood glucose AUC level at 3 mg/kg, po qd for 15 days by oral glucose tolerance test. The class given is functional. The procedure, abridged: as §2
Series [15] deals with Mus musculus. Kind of series: Antihyperglycemic activity in db/db mouse assessed as improvement on glucose tolerance by measuring blood glucose AUC level at 30 mg/kg, po qd for 15 days by oral glucose tolerance test. Format: functional. In outline:
as §2

Series [16] concerns L6. Kind of series: Stimulation of [3H]2-deoxyglucose uptake in rat L6 cells at 10 uM incubated for 16 hrs by scintillation counting method. Format: functional, cell-based. The procedure, abridged:
as §3

Activity calls are given as the source filed them. The calls are words filed in the database; no cut-off is given here.

Take `COC(=O)c1c(SC)cc(-c2ccc(C)cc2)c2c1-c1cn(-c3ccccc3)nc1CC2`: the result in the series on Mus musculus [1] and in the series with L6 [16] was Active. The inhibition in vivo (in general, the drop in the measured response relative to a control, in per cent) at 100 mg/kg in the series with Rattus norvegicus [2] was determined as 35.8%. Also, the Activity was 22.7% in the series on Mus musculus [3]; 14.1% in the series on Mus musculus [4]; “Dose-dependent effect” with Mus musculus [5]; 7.84% in the series on Mus musculus [6]; “Dose-dependent effect” with L6 [7]; 25.7% in the series on Mus musculus [8]. For the same compound, the Activity in the series with Rattus norvegicus [9] is 23.1%; in the series with Mus musculus [12], “Dose-dependent effect”; in the series with Mus musculus [13], “Non-Toxic”; with Mus musculus [14], 13.2%; with Mus musculus [15] it was 31.6%. In addition, the inhibition result (in the series on HepG2; in [10]) was “Active” throughout. In series [11], the inhibition result was “Dose-dependent effect”.
